The values that follow come from ChEMBL document CHEMBL1124086, “Inhibition of copper-dependent amine oxidases by some hydrazides of pyrrol-1-ylbenzoic and pyrrol-1-ylphenylacetic acids” (J Med Chem, 1988).

Target in the first experiment: not listed separately
As to the kind of experiment: Ki value measured for the inhibition of copper dependent amine oxidase in bovine plasma.
Details: not given
The experiment is classed as cell-free. The gist of the method: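 Bovine plasma amine oxidase, 36 µg/mL (0.2 µM), in 0.1 M phosphate buffer, pH 7.2. Benzylamine at 0.5, 2.5 and 5 mM, with no preincubation. Rate measured as benzaldehyde formed per minute at 37 °C. Apparent Ki taken from Dixon plots.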
`NNC(=O)c1ccccc1-n1cccc1` yielded a Ki of 300 µM.

Turning to `NNC(=O)c1cccc(-n2cccc2)c1`, the affinity, expressed as Ki, was 85 µM.

Regarding `NNC(=O)Cc1cccc(-n2cccc2)c1`, the affinity corresponds to a Ki of 0.7 µM.

`NNC(=O)Cc1ccc(-n2cccc2)cc1` came in with a Ki of 0.5 µM.

`Cc1ccc(C)n1-c1ccc(CC(=O)NN)cc1` gave a Ki of 10 µM.

In turn, `NNC(=O)c1ccc(-n2cccc2)cc1` had a Ki of 80 µM.

Consider `CC(C)=NNC(=O)Cc1ccc(-n2cccc2)cc1`, for which the Ki was determined as 0.8 µM.

Target in another experiment: not listed separately
In words: Effect on placental diamine oxidase (0.1 uM) after 0 min of incubation at pH 7.2. Set-up: species or system Homo sapiens. The following applies: read-out: I50. The procedure, abridged: (§1)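 Purified human placental diamine oxidase at 0.1 µM in 0.1 M phosphate buffer, pH 7.2, at 37 °C. Inhibitor added at zero time. After preincubation, saturating 3 mM p-[(dimethylamino)methyl]benzylamine added. Product aldehyde followed at 250 nm (E = 10.400 M-1 cm-1). I50 is the concentration giving 50% loss of activity. Two experiments in duplicate.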
Consider `NNC(=O)c1ccccc1-n1cccc1`, for which the IC50 was found to be 100 µM.

As to `NNC(=O)c1cccc(-n2cccc2)c1`, the IC50 amounted to 100 µM.

For `NNC(=O)Cc1cccc(-n2cccc2)c1`, the IC50 turned out to be 50 µM.

In the case of `NNC(=O)Cc1ccc(-n2cccc2)cc1`, the IC50 amounted to 10 µM.

`Cc1ccc(C)n1-c1ccc(CC(=O)NN)cc1`: the IC50 amounted to 100 µM.

Take `NNC(=O)c1ccc(-n2cccc2)cc1`: the IC50 came to 200 µM.

Consider `CC(C)=NNC(=O)Cc1ccc(-n2cccc2)cc1`, for which the IC50 is 50 µM.

Target in another experiment: not listed separately
In words: Effect on placental diamine oxidase (0.1 uM) after 30 min of incubation at pH 7.2. Set-up: species or system Homo sapiens. The following applies: read-out: I50. The gist of the method: as §1
As for `NNC(=O)c1ccccc1-n1cccc1`, the IC50 worked out at 100 µM.

For the compound `NNC(=O)c1cccc(-n2cccc2)c1`, the IC50 turned out to be 100 µM.

As to `NNC(=O)Cc1cccc(-n2cccc2)c1`, the IC50 stood at 10 µM.

As to `NNC(=O)Cc1ccc(-n2cccc2)cc1`, the IC50 came to 10 µM.

Take `Cc1ccc(C)n1-c1ccc(CC(=O)NN)cc1`: the IC50 is 50 µM.

For `NNC(=O)c1ccc(-n2cccc2)cc1`, the IC50 was 50 µM.

For `CC(C)=NNC(=O)Cc1ccc(-n2cccc2)cc1`, the IC50 stood at 10 µM.

Target in the next experiment: not listed separately
As to the kind of experiment: Ki value measured for the inhibition of human placenta diamine oxidase.
Details: not given
The procedure, abridged: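 Human placental diamine oxidase, 47 µg/mL (0.2 µM), in 0.1 M phosphate buffer, pH 7.2, with no preincubation. […] oxidation followed at 250 nm at 37 °C. Apparent Ki estimated from Dixon plots.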
In turn, `NNC(=O)c1ccccc1-n1cccc1` had a Ki of 250 µM.

For the compound `NNC(=O)c1cccc(-n2cccc2)c1`, the affinity corresponds to a Ki of 110 µM.

Turning to `NNC(=O)Cc1cccc(-n2cccc2)c1`, the inhibition constant Ki stood at 100 µM.

Compound `NNC(=O)Cc1ccc(-n2cccc2)cc1` yielded a Ki of 10 µM.

The compound `NNC(=O)c1ccc(-n2cccc2)cc1` yielded an inhibition constant Ki of 100 µM.

On to `CC(C)=NNC(=O)Cc1ccc(-n2cccc2)cc1`, for which the inhibitory constant (Ki) came out at 10 µM.

System in a further experiment: not listed separately
In words: Effect on plasma amine oxidase (0.1 uM) after 15 min of incubation at pH 7.2. The experiment is classed as cell-free. To be noted: 0.25 h, read-out: I50. The procedure, abridged:
(§2)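 Purified bovine plasma amine oxidase at 0.1 µM in 0.1 M phosphate buffer, pH 7.2, at 37 °C. Inhibitor added at zero time and preincubated. Saturating 3 mM benzylamine then added and benzaldehyde formation read at 250 nm (E = 12.500 M-1 cm-1). I50 is the concentration halving activity. Two experiments in duplicate.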
With `NNC(=O)c1ccncc1` [ISONIAZID], the IC50 was 10 µM.

System in the next experiment: not listed separately
As to the kind of experiment: Effect on plasma amine oxidase (0.1 uM) after 30 min of incubation at pH 7.2. The experiment is classed as cell-free. To be noted: 0.5 h, read-out: I50. The gist of the method: as §2
On to `NNC(=O)c1ccncc1` [ISONIAZID], for which the IC50 worked out at 10 µM.

System in the next experiment: not listed separately
As to the kind of experiment: Effect on plasma amine oxidase (0.1 uM) after 0 min of incubation at pH 7.2. The experiment is classed as cell-free. To be noted: 0 h, read-out: I50. The procedure, abridged: as §2
For the compound `NNC(=O)c1ccncc1` [ISONIAZID], the IC50 came to 100 µM.

System in a further experiment: not listed separately
As to the kind of experiment: Effect on plasma amine oxidase (0.1 uM) after 60 min of incubation at pH 7.2. The experiment is classed as cell-free. The following applies: 1 h, read-out: I50. The gist of the method:
as §2
`NNC(=O)c1ccncc1` [ISONIAZID]: the IC50 was determined as 5 µM.

Another experiment is filed under the species Rattus norvegicus. In words: Brain mitochondrial activity measured at 0 min of incubation at 1 uM concentration. The experiment is classed as functional.
Details: not given
The procedure, abridged: (§3)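 Rat brain mitochondria isolated by differential centrifugation of homogenates in 0.25 M sucrose, pH 7.4, then suspended in 0.1 M phosphate buffer, pH 7.2, at 37 °C. Inhibitor added at zero time, then saturating 1 mM kynuramine added after the incubation period. MAO activity read fluorimetrically. Percent inhibition reported from three experiments in duplicate.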
For the compound `NNC(=O)c1ccccc1-n1cccc1`, the Inhibition was 0%.

`NNC(=O)c1cccc(-n2cccc2)c1` yielded an Inhibition of 0%.

Consider `NNC(=O)Cc1cccc(-n2cccc2)c1`, for which the Inhibition is 0%.

In turn, `NNC(=O)Cc1ccc(-n2cccc2)cc1` had an Inhibition of 0%.

As to `Cc1ccc(C)n1-c1ccc(CC(=O)NN)cc1`, the Inhibition was 0%.

Compound `NNC(=O)c1ccncc1` [ISONIAZID] came in with an Inhibition of 12%.

As to `NNC(=O)c1ccc(-n2cccc2)cc1`, the Inhibition amounted to 0%.

`CC(C)=NNC(=O)Cc1ccc(-n2cccc2)cc1` registered an Inhibition of 0%.

The species named for a further experiment is Rattus norvegicus. In words: Brain mitochondrial activity measured at 0 min of incubation at 10 uM concentration. The experiment is classed as functional.
Details: not given
The gist of the method: as §3
The compound `NNC(=O)c1ccccc1-n1cccc1` yielded an Inhibition of 0%.

The compound `NNC(=O)c1cccc(-n2cccc2)c1` showed an Inhibition of 0%.

As to `NNC(=O)Cc1cccc(-n2cccc2)c1`, the Inhibition was determined as 2%.

In the case of `NNC(=O)Cc1ccc(-n2cccc2)cc1`, the Inhibition is given as 0%.

For the compound `Cc1ccc(C)n1-c1ccc(CC(=O)NN)cc1`, the Inhibition is on record as 0%.

Turning to `NNC(=O)c1ccncc1` [ISONIAZID], the Inhibition worked out at 14%.

The compound `NNC(=O)c1ccc(-n2cccc2)cc1` returned an Inhibition of 0%.

Compound `CC(C)=NNC(=O)Cc1ccc(-n2cccc2)cc1` returned an Inhibition of 0%.

The species named for the next experiment is Rattus norvegicus. In words: Brain mitochondrial activity measured at 0 min of incubation at 100 uM concentration.
Details: not given
The experiment is classed as functional. The gist of the method:
as §3
Compound `NNC(=O)c1ccccc1-n1cccc1` had an Inhibition of 0%.

`NNC(=O)c1cccc(-n2cccc2)c1` came in with an Inhibition of 0%.

Turning to `NNC(=O)Cc1cccc(-n2cccc2)c1`, the Inhibition amounted to 3%.

`NNC(=O)Cc1ccc(-n2cccc2)cc1` returned an Inhibition of 6%.

As to `Cc1ccc(C)n1-c1ccc(CC(=O)NN)cc1`, the Inhibition turned out to be 2%.

For the compound `NNC(=O)c1ccncc1` [ISONIAZID], the Inhibition turned out to be 19%.

`NNC(=O)c1ccc(-n2cccc2)cc1` had an Inhibition of 0%.

`CC(C)=NNC(=O)Cc1ccc(-n2cccc2)cc1` gave an Inhibition of 0%.

The species entered for another experiment is Rattus norvegicus. In words: Brain mitochondrial activity measured at 120 min of incubation at 1 uM concentration. The experiment is classed as functional.
Details: not given
The procedure, abridged:
as §3
In turn, `NNC(=O)c1ccccc1-n1cccc1` yielded an Inhibition of 3%.

The compound `NNC(=O)c1cccc(-n2cccc2)c1` returned an Inhibition of 0%.

As to `NNC(=O)Cc1cccc(-n2cccc2)c1`, the Inhibition stood at 0%.

On to `NNC(=O)Cc1ccc(-n2cccc2)cc1`, for which the Inhibition is reported as 2%.

`Cc1ccc(C)n1-c1ccc(CC(=O)NN)cc1`: the Inhibition was found to be 0%.

`NNC(=O)c1ccncc1` [ISONIAZID] registered an Inhibition of 16%.

The compound `NNC(=O)c1ccc(-n2cccc2)cc1` registered an Inhibition of 2%.

Consider `CC(C)=NNC(=O)Cc1ccc(-n2cccc2)cc1`, for which the Inhibition turned out to be 12%.

For the next experiment, the species on record is Rattus norvegicus. In words: Brain mitochondrial activity measured at 120 min of incubation at 10 uM concentration. The experiment is classed as functional.
Details: not given
The procedure, abridged:
as §3
In turn, `NNC(=O)c1ccccc1-n1cccc1` came in with an Inhibition of 5%.

As for `NNC(=O)c1cccc(-n2cccc2)c1`, the Inhibition is recorded as 5%.

Regarding `NNC(=O)Cc1cccc(-n2cccc2)c1`, the Inhibition worked out at 3%.

As for `NNC(=O)Cc1ccc(-n2cccc2)cc1`, the Inhibition is given as 4%.

`Cc1ccc(C)n1-c1ccc(CC(=O)NN)cc1` yielded an Inhibition of 0%.

Compound `NNC(=O)c1ccncc1` [ISONIAZID] showed an Inhibition of 16%.

Turning to `NNC(=O)c1ccc(-n2cccc2)cc1`, the Inhibition came to 16%.

`CC(C)=NNC(=O)Cc1ccc(-n2cccc2)cc1`: the Inhibition is 12%.

The species entered for another experiment is Rattus norvegicus. In words: Brain mitochondrial activity measured at 120 min of incubation at 100 uM concentration.
Details: not given
The experiment is classed as functional. The procedure, abridged: as §3
As for `NNC(=O)c1ccccc1-n1cccc1`, the Inhibition was determined as 6%.

In turn, `NNC(=O)c1cccc(-n2cccc2)c1` displayed an Inhibition of 8%.

`NNC(=O)Cc1cccc(-n2cccc2)c1` registered an Inhibition of 15%.

`NNC(=O)Cc1ccc(-n2cccc2)cc1` came in with an Inhibition of 9%.

With `Cc1ccc(C)n1-c1ccc(CC(=O)NN)cc1`, the Inhibition turned out to be 3%.

Take `NNC(=O)c1ccncc1` [ISONIAZID]: the Inhibition was 22%.

In turn, `NNC(=O)c1ccc(-n2cccc2)cc1` registered an Inhibition of 18%.

As for `CC(C)=NNC(=O)Cc1ccc(-n2cccc2)cc1`, the Inhibition was 18%.

Broadly, the Ki is the dissociation constant of the complex between target and ligand, obtained from inhibition or displacement. Low readings indicate tighter binding, high ones weaker binding. A word on the Inhibition: it is the percentage by which the read-out fell short of the control.
